Screening data (PubChem)
HIF activator = HIF pathway transcriptional activators, primary screen, cell-based, U2OS HRE-luciferase, luminescence; activation, % at 7.5 µM (by protocol); AID 1910, 2009; actives 0.32% (n = 300,000); U2OS HRE-luciferase reporter; normalized: DMSO 0%, desferrioxamine 100%;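 active = mean activation of at least 10% of the iron chelator positive control signal, with at least half of replicates also reaching 10%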
ABCB6 inh MLPCN = ABCB6 transporter inhibitors, primary screen, K562-ABCB6 cells, flow cytometry, MLPCN library | K562-ABCB6 porphyrin accumulation, 1 h; stronger effect = lower value | AID 602162, 2011 | fluorescence ratio to DMSO, % at 10 µM | actives 0.19% (n = 360,000);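 active = fluorescence ratio to DMSO below 75%, the collection mean minus 3 SD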;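 also: signal is porphyrin accumulated inside mitochondria; 100% equals median channel fluorescence of DMSO control wells; lower ratio means ABCB6 inhibition with less porphyrin fluorescence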
SR-BI DiI inh = inhibitors of SR-BI mediated HDL lipid uptake, primary screen, ldlA[mSR-BI] cells, fluorescence, single point; ldlA[mSR-BI] CHO cells, DiI-HDL uptake fluorescence, 3 h; inhibition, % at 12.5 µM; actives 0.96% (n = 320,000); AID 488896, 2010;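 active = mean replicate inhibition of at least 70% and a set share of replicates each scoring 70 or more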;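 also: 0% = median of neutral control wells and 100% = median of positive control wells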
SR-BI uptake up = activators of SR-BI mediated DiI-HDL uptake, primary screen, ldlA[mSR-BI] CHO cells, DiI fluorescence. 3 h; 100 = double the neutral-control signal. activation, % at 12.5 µM. actives 0.096% (n = 320,000);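 active = mean replicate activation of at least 60% and every replicate at or above 60%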;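 also: 0% = median plate neutral-control signal and 100% = twice that signal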
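Material: SR-BI-overexpressing, LDLR-lacking CHO cells | Dosing: Single compound concentration, delivered by pin transfer | Probe or stimulus: Labelled HDL, 10 µg/mL | Signal: Bottom-read cell fluorescence after medium removal, ex 550/em 595 nm | Schedule: 3 h, 37 °C | Evaluation: HDL uptake via cellular fluorescence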
FXN GAA850 act = FXN promoter activators, primary screen, cell-based, luciferase luminescence, HEK293 lucGAA850 | HEK293 lucGAA850 FXN promoter luciferase reporter, 24 h; percent of 10 µM SAHA response | activation, % at 6 µM | actives 0.56% (n = 360,000) | AID 540364, 2011;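 active = activation above the average of all compounds screened plus 3 SD, cutoff fixed separately per campaign, cut at about 7.5% in these data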;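 also: 0% = DMSO wells and 100% = 10 µM SAHA wells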
AHR activator = AHR activators, primary screen, cell-based, luminescence, luciferase reporter, human. Aryl hydrocarbon receptor (Homo sapiens), P35869. AHR-responsive luciferase reporter cells. activation, % at 5 µM. actives 2.5% (n = 320,000). AID 2796, 2010; in the data active = activation above about 47%;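 also: 0% = vehicle wells and 100% = reference agonist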
Target sequence (P35869 whole entry, looked up): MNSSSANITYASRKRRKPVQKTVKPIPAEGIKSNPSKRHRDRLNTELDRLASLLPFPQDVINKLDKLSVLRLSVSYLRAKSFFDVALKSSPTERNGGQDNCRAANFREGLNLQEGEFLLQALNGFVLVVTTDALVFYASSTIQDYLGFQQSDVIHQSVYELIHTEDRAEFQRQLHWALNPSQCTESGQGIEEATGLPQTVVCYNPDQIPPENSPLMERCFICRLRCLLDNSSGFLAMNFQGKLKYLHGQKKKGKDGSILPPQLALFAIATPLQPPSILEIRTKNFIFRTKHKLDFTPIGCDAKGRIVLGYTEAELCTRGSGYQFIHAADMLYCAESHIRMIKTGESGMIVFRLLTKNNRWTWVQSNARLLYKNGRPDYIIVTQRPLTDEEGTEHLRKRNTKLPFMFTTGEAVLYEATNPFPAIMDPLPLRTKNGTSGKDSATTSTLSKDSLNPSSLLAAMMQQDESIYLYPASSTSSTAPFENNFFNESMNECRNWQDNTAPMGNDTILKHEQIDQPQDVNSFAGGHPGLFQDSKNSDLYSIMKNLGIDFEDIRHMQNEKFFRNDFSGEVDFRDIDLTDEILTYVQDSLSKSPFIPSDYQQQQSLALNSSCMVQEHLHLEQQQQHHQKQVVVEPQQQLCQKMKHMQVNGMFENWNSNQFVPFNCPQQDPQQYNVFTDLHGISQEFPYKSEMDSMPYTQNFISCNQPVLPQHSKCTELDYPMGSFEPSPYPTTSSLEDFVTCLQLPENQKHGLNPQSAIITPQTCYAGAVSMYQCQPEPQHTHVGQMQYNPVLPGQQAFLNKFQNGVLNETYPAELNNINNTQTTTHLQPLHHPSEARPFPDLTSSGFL
* hit, by the source's call; nt = not tested or not shown. Sampled rows, rich in hits. Any-hit rate of the full collection: about 3.9%.

SMILES	HIF activator	ABCB6 inh MLPCN	SR-BI DiI inh	SR-BI uptake up	FXN GAA850 act	AHR activator
FC(F)(F)c1ccc(-c2nc(=S)[nH][nH]2)cc1	96*	96	17	-17	0	10
Cc1cc(=O)oc2c1c(C)nn2-c1ccc(Br)cc1	0	101	29	-29	3	67*
CCOc1ccccc1NC(=O)NC1CCCc2ccccc21 (configuration not stated)	0	98	79*	-79	2	13
COc1ccc(-c2csc(NC(=O)CSc3nc(SC)ns3)n2)cc1	1	93	41	-41	4	58*
COc1cccc(C(C)(O)c2nc(-c3cccc(C(F)(F)F)c3)cs2)c1 (configuration not stated)	nt	104	nt	nt	3	nt
Clc1ccc(-c2nc(-c3ccccn3)no2)cc1Cl	0	105	-26	26	7	72*
N#CC1=C(N)Oc2c(oc(CO)cc2=O)C1c1ccsc1 (configuration not stated)	1	89	24	-24	-1	6
COc1cccc(CNC(=O)CN2c3cccc4cccc(c34)S2(=O)=O)c1	0	97	-8	8	0	7
COc1ccccc1OCc1cc(C(=O)N(C)CCC2CCCCO2)no1 (configuration not stated)	3	107	6	-6	0	53*
COc1ccc(NC(=O)C2CCCN2S(=O)(=O)c2cccc3nsnc23)c(OC)c1 (configuration not stated)	0	98	10	-10	1	8
O=[N+]([O-])c1ccc(Oc2cccc(F)c2)c2ccncc12	0	98	-12	12	1	55*
Nn1c(SCC(=O)Nc2ccc(S(N)(=O)=O)cc2)nnc1-c1ccco1	0	97	-23	23	1	2
COc1ccc(N2CCC(CNC(=O)Nc3ccc(C)c(C)c3)C2)cc1 (configuration not stated)	0	125	25	-25	2	7
C/C(=C\C(=O)OCC(=O)NCc1ccccc1)C(=O)OCC(=O)NCc1ccccc1	441*	103	-9	9	2	-2
O=C(O)/C=C/C(=O)N1CCN(S(=O)(=O)c2cc(C(F)(F)F)ccc2Cl)CC1	0	91	-1	1	4	-1
O=C(O)c1cc([N+](=O)[O-])ccc1NCc1ccccc1	-1	104	1	-1	2	1
COc1cc(/C=C(/C#N)c2ccc(F)cc2)ccc1Oc1ccc([N+](=O)[O-])cn1	0	100	85*	-85	-1	-4
Cc1onc(-c2ccccc2Cl)c1C(=O)Nc1sc2c(c1C(N)=O)CCC(C)C2 (configuration not stated)	-1	98	73*	-73	-3	13
CC(=O)c1cccc(Nc2ccc(C#N)cc2)c1	nt	105	nt	nt	nt	nt
CC1CCN(S(=O)(=O)c2cccc(-c3csc(-c4cccnc4)n3)c2)CC1	0	100	-8	8	1	42
Cc1cc(C)n(-c2ccc(C(=O)Nc3cccc([N+](=O)[O-])c3)cc2)n1	1	94	80*	-80	-5	-15
COc1cc(C(=O)Oc2ccccc2/C=N/NC(=O)c2ccc(Cl)cc2Cl)cc(OC)c1OC	3	104	82*	-82	0	59*
CCc1nnc(N2C(=O)c3cccc4cccc(c34)C2=O)s1	0	98	-12	12	4	76*
CCc1ccc(S(=O)(=O)c2nnn3c2nc(NCCNC(C)=O)c2ccccc23)cc1	0	109	-2	2	2	-1
COCc1c(C(=O)Nc2ccc(Cl)cc2F)oc2ccccc12	3	97	28	-28	6	71*
SMILES	HIF activator	ABCB6 inh MLPCN	SR-BI DiI inh	SR-BI uptake up	FXN GAA850 act	AHR activator
CC(OC(=O)CCCN=C1NS(=O)(=O)c2ccccc21)C(=O)N(C)c1ccccc1 (configuration not stated)	-6	98	0	0	0	7
Cc1cc(C)c(C)c(N=Nc2nc3ccccc3n2C)c1C	3	95	79*	-79	-6	42
O=C(Nc1ccnc(-c2cccnc2)n1)c1cccs1	0	85	11	-11	-1	64*
COc1ccc(/C=N/NC(=O)c2ccccc2NC(=O)c2ccco2)c(OC)c1	0	98	23	-23	2	12
CCSc1nnc(NC(=O)c2ccc3c(c2)OCO3)s1	2	97	-43	43	6	26
Cc1cccc(-c2cc3c(N=O)c4ccccc4c-3n[nH]2)c1	0	95	-7	7	5	127*
O=[N+]([O-])c1ccc(O)c(/C=N/Nc2nc3ccccc3[nH]2)c1	-2	92	87*	-87	-6	57*
O=S(=O)(c1ccccc1)c1nc(-c2ccco2)oc1N1CCOCC1	0	98	nt	nt	-1	0
COc1ccc(CNC(=O)CSc2nnc3c(n2)[nH]c2ccc(OC)cc23)cc1	-2	95	nt	nt	3	4
CCOC(=O)c1[nH]c(C)c(C(=O)N(C)C)c1C	0	101	-9	9	-2	1
COC(=O)c1ccc2c(c1)C(=O)/C(=C/c1ccc(C)cc1)O2	0	95	6	-6	-1	4
Cc1ccc(C(=O)NNC(=O)C2CCN(S(=O)(=O)c3ccc(Cl)cc3)CC2)cc1	0	97	3	-3	0	1
COc1ccc(NC(=O)CSc2nc3c([nH]c4ccccc43)c(=O)n2C)c(OC)c1	-4	99	9	-9	1	22
Oc1ccccc1/C=N/Nc1nccnc1Cl	127*	96	48	-48	-10	12
O=C(Nc1nncs1)c1cc2c(s1)CCC2	1	93	0	0	0	16
C/C(=N\N=c1/sc2ccccc2n1C)c1ccc(N2CCOCC2)cc1	9	118	10	-10	0	53*
FC(F)(F)c1nc2cc3nc4ccccc4[nH]c3cc2n1	1	97	-10	10	2	55*
CCNS(=O)(=O)c1ccc(CCC(=O)N2CCN(c3cccc(Cl)c3)CC2)cc1	-1	97	19	-19	2	-1
O=c1ccc2cc(S(=O)(=O)N3CCOCC3)ccc2o1	-1	103	-5	5	3	1
